Compound activity as filed in PubChem BioAssay.
MrgX1 PAM = allosterically activates human MrgX1 receptor signaling | Q96LB2 | AID 588675 | MrgX1-HEK293, Fluo-4 calcium flux, FDSS; stronger effect = higher value | B-score at 10 µM | 310,000 tested, 0.63% active;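 active = plate-corrected calcium response at least 3 library SD above typical, normal starting fluorescence, not activating the receptor alone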;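 note: compound read alongside a low EC10 to EC30 dose of BAM8-22 agonist; peak minus trough fluorescence over baseline measured at the second addition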
Target sequence (Q96LB2 whole entry, looked up): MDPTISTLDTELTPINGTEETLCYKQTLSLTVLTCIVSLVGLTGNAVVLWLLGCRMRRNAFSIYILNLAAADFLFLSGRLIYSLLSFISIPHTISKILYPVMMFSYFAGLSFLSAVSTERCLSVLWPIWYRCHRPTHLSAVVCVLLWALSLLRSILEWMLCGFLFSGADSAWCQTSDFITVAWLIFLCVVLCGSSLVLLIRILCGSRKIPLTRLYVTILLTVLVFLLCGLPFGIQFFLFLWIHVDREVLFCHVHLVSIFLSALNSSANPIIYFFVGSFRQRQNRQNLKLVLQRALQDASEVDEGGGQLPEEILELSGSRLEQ
MrgX1 antag = blocks BAM8-22 activation of human MrgX1 receptor. AID 588676. B-score at 10 µM. 310,000 tested, 1.3% active. MRGX1-HEK293 calcium flux, Fluo-4, BAM8-22 antagonism; stronger effect = lower value;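 active = calcium-response B-score plate-corrected more than 3 library SD below zero, starting fluorescence within 5 deviations, no agonist response on first addition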;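 note: peak minus trough fluorescence over baseline after final BAM8-22 challenge near maximal dose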
RGS4 pot = potentiators or activators of RGS4 | B-score at 10 µM | AID 463111 | 310,000 tested, 0.92% active | HEK293 M3R/inducible RGS4, carbachol calcium flux Fluo4; stronger effect = lower value;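 active = B-score of the integrated calcium signal more than 4 SD below the library mean, with starting fluorescence not abnormally high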;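 note: negative B-score means reduced calcium response which marks RGS4 activation or potentiation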
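Assay system: HEK293 FlpIn-TREx cells, stable M3R, doxycycline-inducible RGS4 / Probe or stimulus: carbachol, ECmax concentration / Times: overnight RGS4 induction, 30 min dye load 37 °C, 20 min compound RT / Signal: kinetic calcium fluorescence imaging with Fluo4-AM dye, 2 µM / Measure: Agonist-evoked peak-minus-minimum fluorescence over baseline, integrated ratio, B score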
MrgX1 ag = agonists of human MrgX1 receptor; 310,000 tested, 0.44% active; B-score at 10 µM; Q96LB2; MrgX1-HEK293 cells, Fluo-4 calcium fluorescence, agonist mode; stronger effect = higher value;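 active = calcium response B-score plate-corrected fluorescence ratio at least 3 library SD, with starting fluorescence B-score inside 5 SD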
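Test system: HEK293 cells stably expressing human MrgX1 receptor; amount: 15,000 cells per well; doses: compound delivered in addition one of three; times: overnight plating before 1 h dye loading; detection: Fluo-4 NW calcium-flux fluorescence, kinetic read; read-out basis: B-scored fluorescence response ratio; controls: positive and negative controls per plate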
RGS4 block = human RGS4 inhibition. P49798. HEK293 M3R/RGS4 inducible, Fluo-4 calcium flux; stronger effect = higher value; triggered by carbachol at its EC20. B-score at 10 µM. 310,000 tested, 0.45% active;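 active = B-score, a plate-corrected calcium signal, over three deviations above library mean, with baseline fluorescence within five deviations of library mean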;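 note: RGS4 expression induced by doxycycline in cells with stable M3 receptor; B-score is computed from the integrated fluorescence ratio over baseline after carbachol; higher B-score means a larger calcium signal and so more RGS4 inhibition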
Target sequence (P49798 whole entry, looked up): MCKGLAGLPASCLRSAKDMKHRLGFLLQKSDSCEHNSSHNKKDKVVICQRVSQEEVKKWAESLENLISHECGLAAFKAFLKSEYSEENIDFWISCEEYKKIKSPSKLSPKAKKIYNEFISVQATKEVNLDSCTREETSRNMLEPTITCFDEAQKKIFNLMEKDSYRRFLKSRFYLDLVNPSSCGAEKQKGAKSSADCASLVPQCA
MrgX1 PAM conf = reconfirmed allosteric activator of human MrgX1 receptor; shares compounds with MrgX1 PAM; 1,200 tested, 13% active; activation (ratio percentage), % at 10 µM; MrgX1-HEK293, Fluo-4 calcium fluorescence, FDSS;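 active = ratio at least 3 SD above the weak peptide control, stable starting fluorescence, no direct agonism earlier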;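 note: compound followed by low BAM8-22 agonist challenge near EC20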
MrgX1 ant reconf = confirmation of human MrgX1 receptor antagonists; shares compounds with MrgX1 antag; 2,300 tested, 19% active; remaining BAM8-22 calcium response % of control (stronger effect = lower value), % at 10 µM; MrgX1-HEK293, BAM8-22 calcium flux, Fluo-4; stronger effect = lower value; AID 602420;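 active = remaining agonist calcium response no higher than 100% minus 3 SD of agonist-only control wells, with starting fluorescence near control levels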;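 note: agonist BAM8-22 given at a near maximal EC90 to ECmax level; peak minus minimum fluorescence divided by baseline after agonist addition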
HEK293 Ca flux = activity in parental HEK293 cells lacking MrgX1 | shares compounds with MrgX1 antag | AID 624111 | Fluo-4 calcium fluorescence, FDSS | fluorescence ratio F(max-min)/F0 at 10 µM | 4,000 tested, 2% active;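 active = duplicate-averaged calcium fluorescence ratio at least three times the standard deviation of buffer wells, a nonspecific response in parental cells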
HEK293 Ca counter = activity in parental HEK293 cells without MrgX1 | shares compounds with MrgX1 antag | fluorescence ratio F(max-min)/F0 at 10 µM | parental HEK293 calcium flux, Fluo-4 fluorescence ratio; stronger effect = higher value | 4,000 tested, 0.4% active;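 active = calcium fluorescence ratio, averaged over duplicates, at least 3 SD of the buffer-well ratio, meaning a nonspecific response in receptor-free cells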;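 note: untransfected parental HEK293 lacking MrgX1 used as counterscreen for MrgX1 allosteric activators; fluorescence change taken during the second addition on a kinetic imager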
HEK293 Ca cntr2 = MrgX1 activator counter-screen hit in parental HEK293 cells; shares compounds with MrgX1 antag; fluorescence ratio F(max-min)/F0 at 10 µM; 4,000 tested, 8.7% active; Fluo-4 calcium fluorescence (FDSS); stronger effect = higher value; AID 624115;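 active = calcium fluorescence ratio at least three times the spread of buffer wells, meaning a non-specific response in parental cells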
Numbers without * were called inactive; i = inactive; x = not tested or not shown. Shown are actives, neighbours in structure and some others; about 3.5% of the full set was active somewhere.

SMILES | MrgX1 PAM | MrgX1 antag | RGS4 pot | MrgX1 ag | RGS4 block | MrgX1 PAM conf | HEK293 Ca flux | HEK293 Ca counter | HEK293 Ca cntr2 | others
Cc1cc(N2C(=O)C(O)=C(C(=O)c3cc4ccccc4o3)C2c2ccc(OC(C)C)cc2)no1 (stereo not given) | i | i | i | i | i | x | x | x | x
CCOC(=O)C1=C(C(F)(F)F)Nc2ncnn2C1c1ccc(OC)cc1OC (stereo not given) | i | i | i | i | i | x | x | x | x
O=C(/C=C/c1ncc(C(F)(F)F)cc1Cl)OCc1ccccc1 | i | i | i | i | i | x | x | x | x
Cc1ccc(Nc2nc(-c3cccnc3)cs2)cc1C | 6.5* | i | i | i | i | i | i | i | i
Cc1cccc(N(C)C(=O)c2cnn(-c3ccccc3)c2C)c1 | 13* | i | i | i | i | i | i | i | i
O=C(Nc1nnc(-c2ccco2)o1)c1cccc(Cl)c1 | 7.5* | i | i | i | i | i | i | i | i
COc1ccc(-c2cn(-c3ccccc3)nc2CO)cc1 | 8.6* | i | i | i | i | i | i | i | i
Cc1ccc(S(=O)(=O)ON2C(=O)c3ccccc3C2=O)c(C)c1 | 36* | i | x | i | x | i | i | i | i
O=C1N/C(=N\S(=O)(=O)Cc2ccccc2)S/C1=C/c1cc([N+](=O)[O-])ccc1O | i | i | i | i | i | x | x | x | x
O=C1Nc2ccccc2C1=Nc1ccc(F)cc1 | i | i | i | i | i | x | x | x | x
Cc1c(S(=O)(=O)NC2CCCCC2)c(=O)n(C)c(=O)n1C | i | i | i | i | i | x | x | x | x
NN1C(=O)/C(=C2/Sc3ccccc3N2CCCS(=O)(=O)O)SC1=S | i | i | i | i | i | x | x | x | x
O=C(CS(=O)(=O)c1ccccc1)Nc1nc(-c2ccccc2)cs1 | 8.4* | i | i | i | i | i | i | i | i
Cc1cc(N2CCN(C)CC2)nc2ccc(NC(=S)N3CCC4(CC3)OCCO4)cc12 | 7.4* | i | i | i | i | i | i | i | i
CCN(CC)S(=O)(=O)c1cccc(NC(=O)C2SC(=Nc3ccc(C)cc3C)C(C(=O)NC(C)COC)=C2N)c1 (stereo not given) | i | i | i | i | i | x | x | x | x
CC(C)CNc1ncnc2c1cnn2Cc1ccccc1Cl | 10* | i | i | i | i | i | i | i | i
CC1CCc2c(C(=O)Nc3ccccn3)csc2C1 (stereo not given) | 8.3* | i | i | i | i | i | i | i | i
Cc1ccc(-c2nn(-c3ccccc3)cc2CO)cc1 | 38* | i | i | i | i | 6.8%* | i | i | i
Cc1ncc(CN2CCN(CCc3ccccc3)C(CCO)C2)s1 (stereo not given) | i | i | i | i | i | x | x | x | x
Cc1ccc(N=Cc2sc(O)c3ccccc23)cc1 | 7* | -6.9* | i | i | i | i | i | i | i | MrgX1 ant reconf=75%*
N#Cc1c(-c2ccccc2)cc(-c2ccccc2)[nH]c1=O | i | i | i | i | i | x | x | x | x
